Published values gathered from unrelated publications.
Each line is one published result; the experiments were not run side by side. In brackets after ≈: the same amount, converted by molar mass.

CN[C@@H]1[C@H](O)[C@H](NC)[C@H]2O[C@@]3(O)C(=O)C[C@@H](C)O[C@H]3O[C@@H]2[C@H]1O
MIC (Burkholderia cepacia; microbial growth, broth dilution; ATCC25416): 50 µg/mL (≈ 150 µM)

CN(c1ccccc1)S(=O)(=O)c1cc(C(=O)NCc2ccco2)ccc1Cl
inhibition (human PBMC; cell migration; 10 µM): 82%

CCCCCCCCCOc1ccc2[nH]cc(CCN)c2c1
IC50 (CAL-27; cell growth or viability; 72 h): 4.11 µM

COc1cc2c3c(n(CCCNCCO)c(=O)c2cc1OC)-c1cc2c(cc1C3=O)OCO2
GI50 (SN12C; cell growth or viability): < 0.01 µM

C=C(CCC=C(C)C)[C@H]1CC[C@H]2[C@@H]3CC=C4C[C@@H](O)CC[C@]4(C)[C@H]3CC[C@]12C
IC50 (Leishmania mexicana; parasite growth; 48 h, promastigote): > 262 µM

CCCCCCC/C=C/C(=O)N1C(=O)/C(=C(/C)O)C(=O)C1Cc1ccc(OC(C)(C)C)cc1 (stereo not drawn)
MIC (Burkholderia cepacia; microbial growth; ATCC25416): > 200 µg/mL

CCC1(c2ccc(N)cc2)CCC(=O)NC1=O (stereo not drawn)
IC50 (MCF-10A; cell growth or viability, CCK-8; 48 h): > 50 µM

C/C(O)=C1\C(=O)C(CC(C)C)N(C(=O)CCCCCc2ccccc2)C1=O (stereo not drawn)
MIC (Burkholderia cepacia; microbial growth; ATCC25416): > 200 µg/mL

Cc1cc(C)c(-n2ccn(-c3c(C)cc(C)cc3C)c2=[Se])c(C)c1
IC50 (HCT-15; cell growth or viability, MTT; 72 h): 10.7 µM

O=C(Oc1ccc(Cl)cc1)[c-]1cccc1.[Fe+2].c1cc[cH-]c1
IC50 (MCF-10A; cell growth or viability, MTT; 72 h): 500 µM

Cc1ccc(Cl)c(Nc2ccccc2C(=O)O)c1Cl
inhibition (human PBMC; cell migration; 10 µM): 100%

CCCCCCC/C=C/C(=O)N1C(=O)/C(=C(/C)O)C(=O)C1CCCCN (stereo not drawn)
MIC (Burkholderia cepacia; microbial growth; ATCC25416): > 200 µg/mL
